Here are results for 6 compounds from ChEMBL document CHEMBL3751814, “6-Methylpurine derived sugar modified nucleosides: Synthesis and in vivo antitumor activity in D54 tumor expressing M64V-Escherichia coli purine nucleoside phosphorylase” (Eur J Med Chem, 2016).

Calls of active or inactive are those of the source. The calls are words filed in the database; no cut-off is given here.

A short description of data set [1]: Prodrug activation assessed as recombinant Escherichia coli PNP-mediated compound cleavage at 100 uM by reverse phase HPLC analysis. An outline of the steps: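 Cleavage assay: 100 µM substrate in 50 mM potassium phosphate pH 7.4, with enzyme amount adjusted for a linear rate, at 25°C; aliquots at 0, 0.25, 0.5, 1, 2 h, stopped by boiling, filtered. Specific activity = nmol product/mg protein/time. Detection limit 1 nmol/mg/hr; mean of at least two experiments.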

A short description of data set [2]: Prodrug activation assessed as recombinant Escherichia coli PNP M64V mutant-mediated compound cleavage at 100 uM by reverse phase HPLC analysis.
Data set [3] is described as follows: Prodrug activation assessed as recombinant Trichomonas vaginalis PNP-mediated compound cleavage at 100 uM by reverse phase HPLC analysis. An outline of the steps:
(§1)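 Cleavage assay: 100 µM substrate in 50 mM potassium phosphate pH 7.4, with enzyme amount adjusted for a linear rate, at 25°C; aliquots at 0, 0.25, 0.5, 1, 2 h, stopped by boiling, filtered. Reverse-phase C-18 HPLC, 50 mM ammonium dihydrogen phosphate pH 4.5 with 1.25–5% acetonitrile, 254 nm detection. Specific activity = nmol product/mg protein/time. Detection limit 1 nmol/mg/hr; mean of at least two experiments.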

Data set [4] has as its target T1, Purine nucleoside phosphorylase (Homo sapiens, UniProt P00491).
T1 sequence (P00491 whole entry): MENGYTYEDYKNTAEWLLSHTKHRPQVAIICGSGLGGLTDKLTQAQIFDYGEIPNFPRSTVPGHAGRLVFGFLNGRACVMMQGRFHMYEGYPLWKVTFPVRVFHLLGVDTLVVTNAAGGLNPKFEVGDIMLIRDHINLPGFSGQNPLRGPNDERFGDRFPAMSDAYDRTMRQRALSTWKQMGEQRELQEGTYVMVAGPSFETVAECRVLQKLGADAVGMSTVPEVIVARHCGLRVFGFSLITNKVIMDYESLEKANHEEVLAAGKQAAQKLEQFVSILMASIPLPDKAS
Description: Prodrug activation assessed as recombinant human PNP-mediated compound cleavage at 100 uM by reverse phase HPLC analysis. An outline of the steps: as §1

Data set [5] addresses 5'-methylthioadenosine/S-adenosylhomocysteine nucleosidase (Escherichia coli O157:H7, UniProt P0AF14). Nature of the data set: Prodrug activation assessed as recombinant Escherichia coli SAH/MTA hydrolase-mediated compound cleavage at 100 uM by reverse phase HPLC analysis. An outline of the steps:
(§2)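 Reactions held 50 mM potassium phosphate (pH 7.4) and 100 µM substrate at 25°C. Enzyme was titrated to keep cleavage linear: native F. tularensis PNP from crude extract or recombinant E. coli SAH/MTA hydrolase. Samples were taken at 0–2 h and stopped by boiling. Base and nucleoside were resolved by C18 reverse-phase HPLC at 254 nm. Activity is nmol/mg protein/hr, the average of at least two experiments; detection limit is 1 nmol/mg/hr.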

A short description of data set [6]: Prodrug activation assessed as Francisella tularensis PNP-mediated compound cleavage at 100 uM by reverse phase HPLC analysis. In outline: as §2
Data set [7] concerns the target Purine nucleoside phosphorylase (Sulfolobus solfataricus (strain ATCC 35092 / DSM 1617 / JCM 11322 /P2), UniProt P50389). Nature of the data set: Prodrug activation assessed as recombinant Sulfolobus solfataricus MTAP-mediated compound cleavage at 100 uM by reverse phase HPLC analysis. Conditions: saccharolobus solfataricus. In outline:
as §1

Data set [8] is described as follows: Terminal half life of compound in mouse at 100 mg/kg, ip by reverse phase HPLC analysis. Format: ADME, organism-based. Conditions: in vivo, read-out: beta t1/2.
Data set [9] deals with D54MG. Nature of the data set: Antitumor activity against human D54MG cells expressing Escherichia coli PNP M64V mutant xenografted in nude mouse assessed as inhibition of tumor growth at 10 and 20 mg/kg, administered via peritoneal cavity 5 times a day (every 2 hrs) for 3 consecutive days measured on day 17 to 19 after tumor implantation. The data set is classed as functional, organism-based. An outline of the steps:
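Xenograft: parental and M64V-PNP-transduced D54MG human glioma cells mixed so 10% express M64V; 2 x 10⁷ total cells injected sc into flanks of nu/nu nude mice. At ~300 mg tumors (day 17), ip dosing 5 times daily (every 2 h) for 3 consecutive days at 5, 10 or 20 mg/kg; 6 mice/group. Tumors measured with calipers twice weekly; weight = length x width²/2; mean and SEM.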
(A xenograft is tissue or cells of one species grown in another, often human tumour cells in immunodeficient mice.)

Data set [10] can be described thus: Antitumor activity against human D54MG cells expressing Escherichia coli PNP M64V mutant xenografted in mouse assessed as time for tumor growth delay at maximum tolerated dose. The data set is classed as functional. An outline of the steps:
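Subcutaneous flank xenografts in nude mice (nu/nu) used a 90/10 mix of parental and M64V PNP-transduced D54MG glioma cells (2 x 10⁷ total cells). Starting on day 17, when tumors were about 300 mg, mice received ip doses of 5, 10 or 20 mg/kg five times daily (every 2 h) for 3 days, with 6 mice per group. Calipers were read twice weekly and weight was taken as length x width²/2.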

A short description of data set [11]: Prodrug activation in human D54MG cells expressing Escherichia coli PNP M64V mutant xenografted in nude mouse assessed as Escherichia coli PNP M64V mutant-mediated compound cleavage per mg of tumor tissue at 5-20 mg/kg administered via peritoneal cavity 5 times a day (every 2 hrs) for 3 consecutive days measured on day 17. Format: organism-based. The following applies: in vivo, ip. In outline: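 Tumor extracts were taken from mice bearing D54 xenografts with 10% M64V-PNP-expressing cells, removed at start of treatment (day 17). Cleavage of the prodrug substrate was reported as nmoles cleaved/mg-hr; N = 3.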

Data set [12] has as its target T2, S-methyl-5'-thioadenosine phosphorylase (Homo sapiens, UniProt Q13126).
T2 sequence (Q13126 whole entry): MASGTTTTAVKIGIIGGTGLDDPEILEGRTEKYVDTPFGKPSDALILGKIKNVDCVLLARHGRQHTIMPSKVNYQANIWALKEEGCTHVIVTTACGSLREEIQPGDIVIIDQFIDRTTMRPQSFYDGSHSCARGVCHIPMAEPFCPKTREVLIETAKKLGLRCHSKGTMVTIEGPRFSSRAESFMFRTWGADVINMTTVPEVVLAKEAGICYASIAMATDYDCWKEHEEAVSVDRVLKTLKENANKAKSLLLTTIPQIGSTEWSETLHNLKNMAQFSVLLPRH
Nature of the data set: Prodrug activation assessed as recombinant human MTAP-mediated compound cleavage at 100 uM by reverse phase HPLC analysis. In outline:
as §1

Data set [13] is described as follows: Antitumor activity against human D54MG cells expressing Escherichia coli PNP xenografted in nude mouse assessed as time for tumor growth delay at 33 mg/kg. Format: functional.
Data set [14] is described as follows: Terminal half life of compound in mouse plasma at 67 mg/kg, ip by reverse phase HPLC analysis. The following applies: read-out: beta t1/2. Format: ADME, organism-based.
A short description of data set [15]: Antitumor activity against human D54MG cells expressing Escherichia coli PNP xenografted in mouse assessed as time for tumor growth delay at 67 mg/kg. The data set is classed as functional.
Data set [16] can be described thus: Prodrug activation in human D54MG cells expressing Escherichia coli PNP xenografted in nude mouse assessed as Escherichia coli PNP-mediated compound cleavage per mg of tumor tissue. The following applies: in vivo.

Chain of 5'-methylthioadenosine/S-adenosylhomocysteine nucleosidase (P0AF14 whole entry): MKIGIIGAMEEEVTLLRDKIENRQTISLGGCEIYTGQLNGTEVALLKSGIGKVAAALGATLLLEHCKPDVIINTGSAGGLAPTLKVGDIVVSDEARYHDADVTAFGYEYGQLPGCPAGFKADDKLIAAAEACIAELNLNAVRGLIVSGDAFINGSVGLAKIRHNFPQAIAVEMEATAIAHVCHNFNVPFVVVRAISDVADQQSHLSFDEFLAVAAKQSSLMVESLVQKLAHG
Chain of Purine nucleoside phosphorylase (Sulfolobus solfataricus (strain ATCC 35092 / DSM 1617 / JCM 11322 /P2), UniProt P50389) (P50389 whole entry): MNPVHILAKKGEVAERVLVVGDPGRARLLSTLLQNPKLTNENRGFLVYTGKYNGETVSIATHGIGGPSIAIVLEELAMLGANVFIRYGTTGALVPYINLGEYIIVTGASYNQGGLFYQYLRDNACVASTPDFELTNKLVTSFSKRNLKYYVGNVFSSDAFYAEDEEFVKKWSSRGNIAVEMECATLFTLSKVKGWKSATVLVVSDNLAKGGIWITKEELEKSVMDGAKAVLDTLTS

As for `Cc1ncnc2c1ncn2[C@@H]1O[C@H](CO)[C@@H](O)[C@H]1O`, the Drug metabolism in data set [1] was found to be 96000 nmol/mg/h; in data set [2], 176000 nmol/mg/h; in [3], 155000 nmol/mg/h; in [4], 12 nmol/mg/h; in data set [5], 290 nmol/mg/h; in data set [6] it was 4800 nmol/mg/h. Further, the Drug metabolism in [7] was 4000 nmol/mg/h.
For `OC[C@H]1O[C@@H](n2cnc3c(O)ncnc32)[C@H](O)[C@@H]1O` [INOSINE], the Drug metabolism came to 342000 nmol/mg/h in data set [1]; 154000 nmol/mg/h in [3]; 391000 nmol/mg/h in data set [4]; 2000 nmol/mg/h in data set [6]; 84000 nmol/mg/h in [7].
In the case of `Cc1ncnc2c1ncn2[C@@H]1O[C@H]([C@H](C)O)[C@@H](O)[C@H]1O`, the half-life in [8] was 21 min. In [9], the inhibition entry was “Active”. In addition, the Time in data set [10] was greater than 32 days. In addition, the Drug metabolism in data set [1] was 915 nmol/mg/h; in data set [2], 86000 nmol/mg/h; in data set [3], 8400 nmol/mg/h; in [4] it was less than 1 nmol/mg/h; in data set [11], 365 nmol/mg/h; in data set [12], 4 nmol/mg/h. Further, the values for the Drug metabolism in data set [5], in data set [6] and in data set [7] were 51 nmol/mg/h, 100 nmol/mg/h and 1500 nmol/mg/h, respectively.
For `Cc1ncnc2c1ncn2[C@H]1C[C@H](O)[C@@H](CO)O1`, the Drug metabolism in data set [1] is 528000 nmol/mg/h; in data set [2] it was 593000 nmol/mg/h; in data set [3], 484000 nmol/mg/h; in data set [4] it was 35 nmol/mg/h; in data set [12], less than 1 nmol/mg/h; in [5], 30 nmol/mg/h. The Drug metabolism in data set [6] came out at 3900 nmol/mg/h; in data set [16], 40 nmol/mg/h; in [7] it was 12000 nmol/mg/h. The Time in data set [13] and in data set [15] was 22 days in each case. For the same compound, in [14], the half-life worked out at 14 min.
Turning to `Cc1ncnc2c1ncn2[C@@H]1O[C@@H](CO)[C@@H](O)[C@H]1O`, the Drug metabolism is 218 nmol/mg/h in [1]; 10000 nmol/mg/h in [2]; 10000 nmol/mg/h in data set [3]; less than 1 nmol/mg/h in data set [12]; 36 nmol/mg/h in data set [5]; 180 nmol/mg/h in data set [6]. Besides, the Drug metabolism in data set [7] amounted to 1400 nmol/mg/h.
As to `Nc1ncnc2c1ncn2[C@@H]1O[C@H](CO)[C@@H](O)[C@H]1O` [ADENOSINE], the Drug metabolism in [3] was determined as 501000 nmol/mg/h; in data set [12], 596 nmol/mg/h; in data set [5], 2100 nmol/mg/h; in [6], 2100 nmol/mg/h; in [7], 57000 nmol/mg/h.
